One block for each molecule: values may come before it.
Legend:
Prothrombin [1] = target: T1, Prothrombin (Homo sapiens, UniProt P00734); experiment: Inhibitory activity against thrombin.
[2] = Oral bioavailability; type: ADME, organism-based; settings: eutheria, in vivo
Summary of the method: (§1)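 Rats (275-325 g) with jugular cannula placed under methohexital one day earlier; dogs dosed by both routes with at least 2 weeks wash-out. IV and oral gavage in separate rats. At least six blood samples in EDTA. Plasma anti-IIa activity measured with S-2238 against a compound-spiked plasma calibration. %F = PO AUC divided by dose-normalized mean IV AUC ×100, AUC by trapezium rule.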

[3] = Bioavailability in rat (Wistar); type: ADME, organism-based; settings: in vivo; summary of the method: as §1
[4] = Half life value in wistar rats; type: ADME, organism-based; settings: rat, in vivo
Summary of the method: (§2)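 Elimination half-life after IV dosing of cannulated rats (275-325 g) or dogs, at least six EDTA plasma samples. Plasma samples diluted in Tris-NaCl pH 7.4, incubated 2 min with 0.5 U/mL human thrombin, then S-2238 added. ΔOD405 taken between 2 and 22 min and read against a calibration of compound spiked in pooled plasma. Fitted by iterative Simplex procedure.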

[5] = Bioavailability in dog; type: ADME, organism-based, Canis lupus familiaris; settings: in vivo; summary of the method: as §1
Prothrombin [6] = target: T1, Prothrombin; experiment: Antithrombotic potency in the Aortic flow model in rats was reported; type: functional; settings: Rattus norvegicus; target entry is the homologue from another species
Summary of the method: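 Rats (350-500 g body wt) were weighed. A silk thread (size 4/0, uncoated), knotted twice and protruding 3 mm from a catheter, was introduced via the left common carotid artery and positioned in the aorta. The carotid was clamped and the iliac clamp released. After 10 min of blood circulation, the thread was removed and rinsed, and thrombus weight and length were measured.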

[7] = Half life was reported; type: ADME
[8] = Half life value determined in dog; type: ADME, Canis lupus familiaris; settings: in vivo; summary of the method: as §2
[9] = Half life value in rat was determined; type: ADME, organism-based; settings: in vivo; summary of the method: as §2
[10] = Bioavailability in rat; type: ADME, organism-based; settings: in vivo; summary of the method: as §1
[11] = Half life value in dog was determined; type: ADME, organism-based, Canis lupus familiaris; settings: in vivo; summary of the method: as §2
[12] = Bioavailability determined in rat; type: ADME, organism-based; settings: in vivo; summary of the method: as §1
[13] = Bioavailability in dog determined; type: ADME, organism-based, Canis lupus familiaris; settings: in vivo; summary of the method: as §1
[14] = Clearance was reported; type: ADME, organism-based; settings: in vivo

Ki (Prothrombin [1]): 1.4 nM
Structure (SMILES): NCCCC[C@H](NC(=O)[C@@H]1CCCN1C(=O)[C@H](N)Cc1ccccc1)C(=O)C(=O)O

Ki (Prothrombin [1]): 146 nM
Structure (SMILES): NCCCC[C@H](NC(=O)[C@@H]1CCCN1C(=O)[C@H](N)Cc1ccccc1)C(=O)c1nccs1

bioavailability [2]: 27%
Structure (SMILES): CC1CNc2c(cccc2S(=O)(=O)N[C@@H](CCCNC(=N)N)C(=O)N2CC[C@@H](C)C[C@@H]2C(=O)O)C1 (stereo partly drawn) [ARGATROBAN]

Ki (Prothrombin [1]): > 1000 nM
Structure (SMILES): O=C(c1nccs1)[C@H](CCCCO)NC(=O)[C@@H]1CCCN1C(=O)CC(c1ccccc1)c1ccccc1

Ki (Prothrombin [1]): 204 nM
Structure (SMILES): NCCCC[C@H](NC(=O)[C@@H]1CCCN1C(=O)CC(c1ccccc1)c1ccccc1)C(=O)c1nccs1

bioavailability [3]: 37% | half-life [3]: 32 min | half-life [4]: 22 min | bioavailability [5]: 68% | Ki (Prothrombin [1]): 0.33 nM
Structure (SMILES): NCCCC[C@H](NC(=O)[C@@H]1C=CCN1C(=O)[C@@H](CC1CCCCC1)NCC(=O)O)C(=O)C(=O)O

bioavailability [2]: 23% | ED50 (nM min-1 kg-1) (Prothrombin [6]): 19 | half-life [7]: 23 min | Ki (Prothrombin [1]): 2.6 nM
Structure (SMILES): NCCCC[C@H](NC(=O)[C@@H]1CCCN1C(=O)[C@@H](CC1CCCCC1)NCC(=O)O)C(=O)c1nccs1

bioavailability [3]: < 5% | half-life [4]: 17 min | Ki (Prothrombin [1]): 3.5 nM
Structure (SMILES): NCCCC[C@H](NC(=O)[C@@H]1CCCN1C(=O)[C@H](N)CC1CCCCC1)C(=O)c1nccs1

Ki (Prothrombin [1]): 15 nM
Structure (SMILES): NCCCC[C@H](NC(=O)[C@@H]1CCCN1C(=O)[C@H](CC(=O)O)NS(=O)(=O)Cc1ccccc1)C(=O)C(=O)O

Ki (Prothrombin [1]): 1 nM
Structure (SMILES): NC(N)=NCCC[C@@H]1NC(=O)[C@@H]2CCCN2C(=O)[C@@H](NC=O)CNC(=O)/C=C/[C@H](Cc2ccc(O)cc2)NC(=O)[C@@H](Cc2ccccc2)NC(=O)C1=O [CYCLOTHEONAMIDE A]

Structure (SMILES): NC(N)=NCCC[C@H](NC(=O)[C@@H]1CCCN1C(=O)[C@@H](N)Cc1ccccc1)C(=O)c1nccs1
bioavailability [2]: < 5% | half-life [7]: 5 min | Ki (Prothrombin [1]): 0.3 nM

Structure (SMILES): NCCCC[C@H](NC(=O)[C@@H]1CCN1C(=O)[C@@H](CC1CCCCC1)NCC(=O)O)C(=O)C(=O)O
bioavailability [3]: 15% | half-life [4]: 21 min | bioavailability [5]: 1% | half-life [8]: 42 min | Ki (Prothrombin [1]): 0.5 nM

Ki (Prothrombin [1]): > 1000 nM
Structure (SMILES): COc1ccc2ccc(S(=O)(=O)N[C@@H](CCCCN)C(=O)N3CCC(C)CC3)cc2c1

Structure (SMILES): NCCCC[C@H](NC(=O)[C@@H]1CCCN1C(=O)[C@@H](CC1CCCCC1)NCC(=O)O)C(=O)C(=O)NCCc1ccccc1
half-life [9]: 17 min | bioavailability [10]: 23% | Ki (Prothrombin [1]): 0.84 nM

Structure (SMILES): CCS(=O)(=O)N[C@H](CC1CCCCC1)C(=O)N1CCC[C@H]1C(=O)N[C@@H](CCCCN)C(=O)c1nccs1
Ki (Prothrombin [1]): 2 nM

Structure (SMILES): NCCCC[C@H](NC(=O)CN(C(=O)[C@H](N)CC1CCCCC1)C1CC1)C(=O)c1nccs1
Ki (Prothrombin [1]): 13 nM

Structure (SMILES): NCCCC[C@H](NC(=O)[C@@H]1CCCN1C(=O)[C@H](N)CC1CCCCC1)C(=O)C(=O)O
bioavailability [2]: 9% | half-life [7]: 9 min | Ki (Prothrombin [1]): 0.14 nM

half-life [11]: 108 min | half-life [9]: 58 min | bioavailability [5]: 71% | bioavailability [10]: 32% | Ki (Prothrombin [1]): 1.1 nM
Structure (SMILES): CC(C)OC(=O)C(=O)[C@H](CCCCN)NC(=O)[C@@H]1CCCN1C(=O)[C@@H](CC1CCCCC1)NCC(=O)O

Ki (Prothrombin [1]): 376 nM
Structure (SMILES): CC1(C)CCN(C(=O)[C@@H](CC2CCCCC2)NCC(=O)O)[C@@H]1C(=O)N[C@@H](CCCCN)C(=O)C(=O)O

Structure (SMILES): NCCCC[C@H](NC(=O)[C@@H]1CCCCN1C(=O)[C@@H](CC1CCCCC1)NCC(=O)O)C(=O)C(=O)O
half-life [4]: 5 min | Ki (Prothrombin [1]): 0.29 nM | bioavailability [12]: 6%

Structure (SMILES): NCCCC[C@H](NC(=O)[C@@H]1CCCN1C(=O)[C@@H](CC1CCCCC1)NCC(=O)O)C(=O)c1ncco1
bioavailability [2]: 28% | half-life [7]: < 5 min | Ki (Prothrombin [1]): 0.42 nM

Ki (Prothrombin [1]): > 1000 nM
Structure (SMILES): COc1ccc2ccc(S(=O)(=O)N[C@@H](CCCCN)C(=O)c3nccs3)cc2c1

Structure (SMILES): NCCCC[C@H](NC(=O)CN(C(=O)[C@@H](CC1CCCCC1)NCC(=O)O)C1CCCC1)C(=O)C(=O)O
half-life [9]: 18 min | bioavailability [10]: 2% | Ki (Prothrombin [1]): 0.21 nM

Ki (Prothrombin [1]): > 1000 nM
Structure (SMILES): NCCCC[C@H](NC(=O)CN(C1CC1)C1Cc2ccccc2C1)C(=O)c1nccs1

half-life [9]: 8 min | bioavailability [10]: 25% | Ki (Prothrombin [1]): 0.82 nM
Structure (SMILES): NCCCC[C@H](NC(=O)[C@@H]1CC2CCCCC2N1C(=O)[C@@H](CC1CCCCC1)NCC(=O)O)C(=O)C(=O)O (stereo partly drawn)

bioavailability [2]: 39% | half-life [4]: 19 min | bioavailability [13]: 24% | ED50 (nM min-1 kg-1) (Prothrombin [6]): 7.5 | clearance [14]: 0.417 mL/min | half-life [8]: 78 min | Ki (Prothrombin [1]): 0.29 nM
Structure (SMILES): NCCCC[C@H](NC(=O)[C@@H]1CCCN1C(=O)[C@@H](CC1CCCCC1)NCC(=O)O)C(=O)C(=O)O
